Assay results reported in ChEMBL document CHEMBL5303300, “EUbOPEN Chemogenomics Library - Multiplex” (2023).
Values joined by “and” are separate entries in the source; they are usually repeats but may differ in a detail not shown here. Equal values may be shown once.

What was measured:
[1] = system: HEK-293T; experiment: Multiplex assay against HEK293T; type: toxicity, cell-based; conditions: human, number of replicates 2
In short: (§1)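 At seeding, live cells were stained with Hoechst33342, BioTracker Green Microtubule Cytoskeleton Dye, MitoTracker Red and Annexin V Alexa Fluor 680. After compound addition they were imaged on a CQ1 microscope at 37°C and 5% CO2, and CellPathfinder machine-learning gating sorted them into Hoechst high-intensity objects or normal cells, with normal cells further split into healthy, pyknosed or fragmented nuclei and pyknosed cells into mitotic or apoptotic. Tubulin, mitochondrial-mass and membrane-permeability phenotypes are given as per cents of cells with healthy nuclei.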

[2] = system: Fibroblast; experiment: Multiplex assay against human fibroblast; type: toxicity, cell-based; conditions: number of replicates 2; in short: as §1
[3] = 12 h, 1 µM, compound concentration 1 uM
[4] = 12 h, 10 µM, compound concentration 10 uM
[5] = 24 h, 1 µM, compound concentration 1 uM
[6] = 24 h, 10 µM, compound concentration 10 uM
[7] = 48 h, 1 µM, compound concentration 1 uM
[8] = 48 h, 10 µM, compound concentration 10 uM

O=S(=O)(c1ccccc1)N(CC(F)(F)F)c1ccc(C(O)(C(F)(F)F)C(F)(F)F)cc1 [T091317]
Population Apoptotic (%) [1, 3]: 40% and 48%
Population Fragmented Nuclei (%) [1, 3]: 4% and 3%
Population Healthy Nuclei (%) [1, 3]: 83% and 82%
Population Hoechst High Intensity Objects (%) [1, 3]: 7% and 5%
Population Membrane Permeable-Phenotype (%) [1, 3]: 3% and 4%
Population Mitochondria Different-Phenotype (%) [1, 3]: 15% and 22%
Population Mitotic Cells (%) [1, 3]: 59% and 51%
Population Normal (%) [1, 3]: 92% and 94%
Population Pyknosed Nuclei (%) [1, 3]: 11% and 14%
Population Tubulin-Different-Phenotype (%) [1, 3]: 56%
Total Cell Count [1, 3]: 740 and 522
Population Apoptotic (%) [1, 4]: 57% and 54%
Population Fragmented Nuclei (%) [1, 4]: 3% and 5%
Population Healthy Nuclei (%) [1, 4]: 83% and 81%
Population Hoechst High Intensity Objects (%) [1, 4]: 10% and 15%
Population Membrane Permeable-Phenotype (%) [1, 4]: 4% and 3%
Population Mitochondria Different-Phenotype (%) [1, 4]: 49% and 42%
Population Mitotic Cells (%) [1, 4]: 42% and 45%
Population Normal (%) [1, 4]: 89% and 84%
Population Pyknosed Nuclei (%) [1, 4]: 12%
Population Tubulin-Different-Phenotype (%) [1, 4]: 86% and 81%
Total Cell Count [1, 4]: 426 and 429
Population Apoptotic (%) [1, 5]: 39% and 56%
Population Fragmented Nuclei (%) [1, 5]: 8% and 4%
Population Healthy Nuclei (%) [1, 5]: 83% and 85%
Population Hoechst High Intensity Objects (%) [1, 5]: 8% and 7%
Population Membrane Permeable-Phenotype (%) [1, 5]: 4%
Population Mitochondria Different-Phenotype (%) [1, 5]: 5% and 8%
Population Mitotic Cells (%) [1, 5]: 60% and 43%
Population Normal (%) [1, 5]: 91% and 92%
Population Pyknosed Nuclei (%) [1, 5]: 8% and 10%
Population Tubulin-Different-Phenotype (%) [1, 5]: 36% and 38%
Total Cell Count [1, 5]: 1214 and 697
Population Apoptotic (%) [1, 6]: 44% and 68%
Population Fragmented Nuclei (%) [1, 6]: 2% and 7%
Population Healthy Nuclei (%) [1, 6]: 84% and 79%
Population Hoechst High Intensity Objects (%) [1, 6]: 9% and 18%
Population Membrane Permeable-Phenotype (%) [1, 6]: 4% and 3%
Population Mitochondria Different-Phenotype (%) [1, 6]: 53% and 59%
Population Mitotic Cells (%) [1, 6]: 55% and 31%
Population Normal (%) [1, 6]: 90% and 81%
Population Pyknosed Nuclei (%) [1, 6]: 12% and 13%
Population Tubulin-Different-Phenotype (%) [1, 6]: 87% and 86%
Total Cell Count [1, 6]: 385 and 376
Population Fragmented Nuclei (%) [1, 7]: 15% and 8%
Population Healthy Nuclei (%) [1, 7]: 80% and 87%
Population Hoechst High Intensity Objects (%) [1, 7]: 10% and 9%
Population Membrane Permeable-Phenotype (%) [1, 7]: 6% and 3%
Population Mitochondria Different-Phenotype (%) [1, 7]: 0% and 2%
Population Mitotic Cells (%) [1, 7]: 90% and 68%
Population Normal (%) [1, 7]: 89% and 90%
Population Pyknosed Nuclei (%) [1, 7]: 3%
Population Tubulin-Different-Phenotype (%) [1, 7]: 19% and 22%
Total Cell Count [1, 7]: 2956 and 1428
Population Apoptotic (%) [1, 8]: 67% and 74%
Population Fragmented Nuclei (%) [1, 8]: 7% and 14%
Population Healthy Nuclei (%) [1, 8]: 78% and 66%
Population Hoechst High Intensity Objects (%) [1, 8]: 14% and 24%
Population Membrane Permeable-Phenotype (%) [1, 8]: 4%
Population Mitochondria Different-Phenotype (%) [1, 8]: 66% and 58%
Population Mitotic Cells (%) [1, 8]: 32% and 25%
Population Normal (%) [1, 8]: 85% and 75%
Population Pyknosed Nuclei (%) [1, 8]: 14% and 19%
Population Tubulin-Different-Phenotype (%) [1, 8]: 94% and 82%
Total Cell Count [1, 8]: 296 and 264
Population Apoptotic (%) [2, 3]: 45% and 27%
Population Fragmented Nuclei (%) [2, 3]: 13% and 11%
Population Healthy Nuclei (%) [2, 3]: 60% and 68%
Population Hoechst High Intensity Objects (%) [2, 3]: 0%
Population Membrane Permeable-Phenotype (%) [2, 3]: 8% and 10%
Population Mitochondria Different-Phenotype (%) [2, 3]: 1%
Population Mitotic Cells (%) [2, 3]: 54% and 72%
Population Normal (%) [2, 3]: 100%
Population Pyknosed Nuclei (%) [2, 3]: 25% and 20%
Population Tubulin-Different-Phenotype (%) [2, 3]: 28% and 21%
Total Cell Count [2, 3]: 135 and 214
Population Apoptotic (%) [2, 4]: 33% and 30%
Population Fragmented Nuclei (%) [2, 4]: 14% and 12%
Population Healthy Nuclei (%) [2, 4]: 58% and 67%
Population Hoechst High Intensity Objects (%) [2, 4]: 0%
Population Membrane Permeable-Phenotype (%) [2, 4]: 6% and 8%
Population Mitochondria Different-Phenotype (%) [2, 4]: 1% and 4%
Population Mitotic Cells (%) [2, 4]: 66% and 69%
Population Normal (%) [2, 4]: 99% and 100%
Population Pyknosed Nuclei (%) [2, 4]: 28% and 19%
Population Tubulin-Different-Phenotype (%) [2, 4]: 40% and 34%
Total Cell Count [2, 4]: 151 and 132
Population Apoptotic (%) [2, 5]: 50% and 52%
Population Fragmented Nuclei (%) [2, 5]: 15% and 10%
Population Healthy Nuclei (%) [2, 5]: 54% and 57%
Population Hoechst High Intensity Objects (%) [2, 5]: 0%
